CHRM5 PAM – potentiates acetylcholine response at human M5 receptor; AID 624038; activation, % at 3 µM; CHO-K1 hM5, Fluo-8 calcium, ACh EC20 PAM; 0% = ACh EC20, 100% = ACh EC100; hit rate 0.3% among 360,000;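 active means activation above the run cutoff, the mean activation of all test compounds plus 3 SD, cut at about 18% in these data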
Target sequence (P08912 whole entry, looked up): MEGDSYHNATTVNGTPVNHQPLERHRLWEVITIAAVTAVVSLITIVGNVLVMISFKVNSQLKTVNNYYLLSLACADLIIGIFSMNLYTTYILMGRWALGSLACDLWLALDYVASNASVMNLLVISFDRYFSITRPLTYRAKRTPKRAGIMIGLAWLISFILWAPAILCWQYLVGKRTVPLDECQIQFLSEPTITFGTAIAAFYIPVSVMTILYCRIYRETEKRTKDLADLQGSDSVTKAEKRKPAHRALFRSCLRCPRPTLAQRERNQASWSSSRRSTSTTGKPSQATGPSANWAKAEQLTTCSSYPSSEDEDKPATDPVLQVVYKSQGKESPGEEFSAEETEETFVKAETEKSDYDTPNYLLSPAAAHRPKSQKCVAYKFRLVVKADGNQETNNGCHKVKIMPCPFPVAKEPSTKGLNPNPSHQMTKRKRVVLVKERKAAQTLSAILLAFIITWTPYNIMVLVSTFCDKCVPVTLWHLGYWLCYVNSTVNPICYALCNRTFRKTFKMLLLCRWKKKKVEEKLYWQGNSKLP
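Assay system: CHO-K1 hM5 cells. Also added: acetylcholine at EC20 concentration, added after compound. Dosing: 3 µM, single dose. Times: compound preincubation 140 s before EC20 acetylcholine addition. Signal: Fluo-8 calcium fluorescence. Measure: % activation relative to EC20 and EC100 ACh responses. Repeats: singlicate, one well per test compound.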
M5 ag – CHRM5 agonism in calcium assay; P08912; activation, % at 3 µM; CHO-K1 hM5 cells, Fluo-8 calcium fluorescence; 0% DMSO wells, 100% maximal acetylcholine response; hit rate 0.19% among 360,000;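 active means activation above the run's mean over test compounds plus 3 SD, cut at about 23% in these data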;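 further: signal is peak over basal fluorescence ratio across the kinetic read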
M5 antag – antagonists of human muscarinic M5 receptor (CHRM5). P08912. CHO-hM5 cells, Fluo-8 calcium fluorescence, ACh EC80. inhibition, % at 3 µM. hit rate 0.59% among 360,000. AID 624040;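 active means inhibition above a per-plate cutoff, the mean of that plate's test compounds plus 3 SD, cut at about 27% in these data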
M4 PAM – CHRM4 positive allosteric modulation | activation, % at 3 µM | AID 624126 | hit rate 0.4% among 360,000 | P08173 | CHO-K1 hM4/Gqi5, Fluo-8 calcium fluorescence, ACh EC20; 0% = ACh EC20, 100% = maximal ACh;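 active means activation above its plate's cutoff, the mean activation of sample wells plus 3 SD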
CHRM4 antagonist – antagonists of human muscarinic M4 receptor (CHRM4). P08173. CHO-hM4 cells, ACh EC80, Fluo-8 calcium fluorescence. inhibition, % at 3 µM. hit rate 0.73% among 360,000. AID 624125;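 active means inhibition above its plate's cutoff, the mean inhibition of sample wells plus 3 SD, cut at about 27% in these data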
M4 ag – agonists of human muscarinic M4 receptor (CHRM4) | P08173 | CHO-K1 hM4/Gqi5, Fluo-8 calcium fluorescence; vehicle 0%, full acetylcholine response 100% | activation, % at 3 µM | hit rate 0.14% among 360,000 | AID 624127;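 active means activation above the run mean over all test wells plus 3 SD, cut at about 32% in these data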;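 further: peak over basal fluorescence ratio per well then scaled between controls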
Numbers stand for hits; . = inactive. Compounds with a hit are over-represented: about 1.8% of the library has one in this group of screens.

SMILES | CHRM5 PAM | M5 ag | M5 antag | M4 PAM | CHRM4 antagonist | M4 ag
C#CCOCCOCCOCCNc1nc(N2CCN(C(=O)CCCCCCCCCCNC(=O)[C@H](CCCCN)n3cc(C)nn3)CC2)nc(N2CCN(C(=O)CCCCCCCCCCNC(=O)[C@@H]([C@H](C)O)n3cc(C)nn3)CC2)n1 | . | . | . | . | . | .
CC[C@H](C)Cc1cn([C@@H](CCCCNC(=O)OC(C)(C)C)C(=O)NCCCCCCCCCCC(=O)N2CCN(C(=O)OC(C)(C)C)CC2)nn1 | . | . | . | . | 28.2 | .
COC(=O)c1cc(Sc2cccc(Cl)c2Cl)ccn1 | 21.1 | . | . | . | . | .
Cc1cc(NC(=O)COC(=O)C2CSC3(C)CCC(=O)N23)ccc1Br (stereo not given) | . | . | . | . | . | .
CC1CCCN(S(=O)(=O)c2ccc(Br)s2)C1 (stereo not given) | . | . | . | . | . | .
CC(=O)c1sc(NC(=O)C2(F)C(F)(F)C(F)(F)C(F)(F)C(F)(F)C2(F)F)nc1C | . | . | 28.8 | . | . | .
COC(=O)CCCn1cc(CN2CC(N3CCN(Cc4cccc(C)c4)CC3)CS2(=O)=O)nn1 (stereo not given) | . | . | . | . | . | .
COc1ccc(C(=O)NNC(=S)NC(=O)c2cccnc2)cc1 | . | . | . | . | . | .
Cc1ccc(OCCCCn2ccnc2C)c(C)c1 | . | . | . | . | . | .
COC(=O)C1=NN(C(=O)c2cccc(Br)c2)C(O)(c2ccc(Cl)cc2)C1 (stereo not given) | . | . | . | . | . | 39
N#C/C(=C\c1ccc(O)c([N+](=O)[O-])c1)c1nc2ccccc2s1 | . | . | 30.7 | . | . | .
COc1ccccc1N1CCN(CCCCCCOc2ccc(F)cc2)CC1 | . | . | 39 | . | . | .
Cc1ccc(C2=NS(=O)(=O)N(C)C(C(=O)Nc3cc(C)n(CC(=O)N4CCC(C)CC4)n3)=C2)cc1 | . | . | . | . | . | .
Cc1cc(=O)oc2cc(NC(=O)C(C)N3C(=O)C4CCCCC4C3=O)ccc12 (stereo not given) | . | . | . | . | . | .
CS(=O)(=O)N1CCC(C(=O)Nc2ccc(C(N)=O)cc2)CC1 | . | . | . | . | . | .
CCn1c(=O)c([N+](=O)[O-])c(Cl)c2ccccc21 | . | . | . | . | 38.6 | .
CCCCN(C(=O)COC(=O)C1(c2ccccc2)CC1)c1c(N)n(CCC)c(=O)[nH]c1=O | . | . | . | . | . | .
COc1ccc(CN(C)C(C)C(=O)Nc2ccc(S(=O)(=O)N3CCCCC3)cc2)cc1F (stereo not given) | . | . | . | . | . | .
CCOC(=O)c1[nH]ncc1CN1CCCC(C(=O)c2cccc(OC(C)C)c2)C1 (stereo not given) | . | . | . | . | . | .
CCC(C)Sc1ccc(-c2nc3ccccn3c2NCc2ccccc2)cc1OC (stereo not given) | . | . | . | . | 29 | .
CC(C)C[C@@H](CNCC(=O)[C@H](C)NC(=O)c1[nH]cnc1C(=O)N[C@H](CN)CC(C)C)NC(=O)c1nc[nH]c1C(=O)N[C@@H](C)C(=O)O | . | . | . | . | . | .
COc1ccccc1CNc1nc(NCc2cccc(OC)c2OC)c2sccc2n1 | . | . | 31 | . | . | .
CCC1CCCCN1S(=O)(=O)c1ccc([N+](=O)[O-])cc1 (stereo not given) | . | . | . | . | 28.3 | .
O=S(=O)(NC1CCCC1)c1ccc(S(=O)(=O)NC2CCCC2)cc1 | . | 28 | . | . | . | .
O=C1CC2(CCN(C(=O)c3ccc(F)c(F)c3)CC2)Oc2ccccc21 | . | . | . | . | . | .
SMILES | CHRM5 PAM | M5 ag | M5 antag | M4 PAM | CHRM4 antagonist | M4 ag
Cc1ccc(-n2c(-c3ccc(Br)cc3)c[n+]3c2CCc2ccc4cccnc4c2-3)cc1 | . | . | 36 | . | 41 | .
C[C@@H](CSc1ccc(Br)cc1)CN1CC[C@H](NC(=O)OCc2ccccc2)CCC1=O | . | . | . | . | 28.0 | .
Cc1cc(C(=O)N/N=C/c2c(C)[nH]n(-c3ccccc3)c2=O)n[nH]1 | 18.9 | . | . | . | . | .
CCC1(c2ccc(OC)cc2)NC(=O)N(CC(=O)N2CCc3ccccc32)C1=O (stereo not given) | . | 38.7 | . | . | . | .
O=C1CN(C(=O)COC(=O)c2ccccc2O)c2ccccc2N1 | . | . | . | . | . | .
CC(O)(C#CCN1CCCC1)c1ccccc1 (stereo not given) | . | . | . | . | . | .
COc1ccc(C(=O)c2ccccc2)c(OCC(=O)N(C)C)c1 | . | . | . | 23 | . | .
O=S(=O)(NCC1CCCO1)c1ccc(-c2ccc(S(=O)(=O)NCC3CCCO3)cc2)cc1 (stereo not given) | . | . | 35.3 | . | . | .
c1ccc(CCn2cccc2)nc1 | . | . | . | . | . | .
O=C(NC1CCCCCCC1)c1cc(COc2ccc3ncccc3c2)on1 | . | . | 35.6 | . | 34.0 | .
CC(C)c1ccc(-c2nc(N3CCCC3)nc3n[nH]c(N)c23)cc1 | 54 | . | . | . | . | .
O=C1OCC/C1=C\NCCCN/C=C1\CCOC1=O | . | . | . | . | . | .
COCCNc1nnc(SCC(=O)NNC(=O)c2ccccc2)s1 | . | . | . | 18.8 | . | .
COc1cc(OC)cc(C(=O)Nc2cccc(N3CCCC3)c2)c1 | . | . | . | . | 28 | .
COC(=O)Cc1ccc(OC2(C)CCN(Cc3csc4ccccc34)C2)cc1 (stereo not given) | . | . | . | . | 54 | .
CCN1/C(=C/C=C/c2sc3ccccc3[n+]2CC)Sc2ccccc21 | . | . | . | . | . | .
O=C1NC(=S)N/C1=C/c1cccc2ccccc12 | . | . | . | . | . | .
Cc1cc2nc(-c3ccc(F)cc3)c(CC3CCCCC3)n2c(C)c1Br | . | . | . | . | . | .
Cc1onc(-c2c(Cl)cccc2Cl)c1C(=O)N1CCc2ccccc21 | . | . | . | . | 37.9 | .
COc1ccc(Nc2c(CC(C)C)nc3nc(C)cc(C)n23)cc1 | . | . | . | . | . | .
CCN1C(=O)[C@H]2[C@@H](c3ccc(C)cc3)N3C(=O)N(c4ccc(C)cc4)C(=O)[C@@]3(Cc3ccccc3)[C@H]2C1=O | . | . | . | . | . | .
C[N+]1(C)CCC(=C(c2ccccc2)c2ccccc2)CC1 | . | . | 99 | . | 100 | .
COc1ccc(-c2cc(C(=O)N3CCN(c4ccccc4)CC3)c3ccccc3n2)cc1 | . | . | . | . | . | .
O=C(CCl)Nc1ccccc1C(=O)c1ccccc1 | . | . | . | 20 | . | .
CCOC(=O)C1(CCOC)CCCCC1=O (stereo not given) | . | . | . | . | . | .
Cc1ccc(C(=O)c2ccc([N+](=O)[O-])cc2)cc1 | . | . | . | . | . | .

Screening data from PubChem BioAssay.
